Assay results from ChEMBL document CHEMBL1141383, “Polycationic sulfonamides for the sequestration of endotoxin” (J Med Chem, 2007).
pIC50: −log10 of the molar value.

Tests used:
[1] = test system: HEK293; assay: Inhibition of LPS-induced NF-kappaB production in HEK293 cells; type: functional, cell-based; conditions: Homo sapiens
Method in brief: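 HEK293 cells cotransfected with TLR4, CD14 and MD2 were stimulated with LPS, and induction of NF-κB was quantified. IC50 is the concentration inhibiting 50% of the response. Run in triplicate with polymyxin B reference and negative and positive controls.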

[2] = test system: J774.1; assay: Inhibition of LPS-induced nitric oxide production in murine J774.1 cells by automated Griess assay; type: functional, cell-based; conditions: Mus musculus
Method in brief: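 Murine macrophage J774A.1 cells were stimulated with 100 ng/mL LPS, and NO was read by automated Griess assay. IC50 is the concentration inhibiting 50% of the response. Run in triplicate with polymyxin B reference and negative and positive controls.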

[3] = Binding affinity to lipid A moiety of LPS in gram negative bacteria by fluorescent-based displacement assay
Method in brief: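 LPS binding measured by automated rapid-throughput fluorescence displacement of the probe BODIPY-TR cadaverine from LPS. ED50 is the concentration displacing 50% of LPS-bound probe. Run in triplicate, with polymyxin B as reference and negative and positive controls.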

[4] = test system: Blood; assay: Inhibition of LPS-induced TNFalpha release in human whole blood; type: functional, tissue-based
Method in brief: (§1)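 Healthy human whole blood, ex vivo, was stimulated with LPS. TNF-α, IL-1β, IL-6, IL-8, IL-10 and IL-12p70 were quantified concurrently by a multiplexed flow-cytometric bead array. IC50 is the concentration inhibiting 50% of the response. Run in triplicate with polymyxin B reference and negative and positive controls.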

[5] = test system: Blood; assay: Inhibition of LPS-induced IL6 release in human whole blood; type: functional, tissue-based; method in brief: as §1
[6] = test system: Blood; assay: Inhibition of LPS-induced IL8 release in human whole blood; type: functional, tissue-based; method in brief: as §1
[7] = test system: Mus musculus; assay: Protection against LPS-induced lethality in galactosamine-sensitized CF1 mouse model of septic shock at 8 mg/kg after 24 hrs; type: functional, organism-based; parameters: dose 8 mg/kg
Method in brief: (§2)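 Female outbred CF-1 mice, 9–11 weeks old and 22–28 g, were sensitized with D-galactosamine. Cohorts of five received graded compound doses in saline i.p. in one flank, immediately before an i.p. challenge of 200 ng E. coli 0111:B4 LPS (2× LD100) in the other flank. Lethality was scored at 24 h.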

[8] = test system: Mus musculus; assay: Protection against LPS-induced lethality in galactosamine-sensitized CF1 mouse model of septic shock at >2 mg/kg after 24 hrs; type: functional, organism-based; method in brief: as §2

For `CCCCCCCCCCCCCCCCS(=O)(=O)NCCCNCCCNCCCCNCCCNCCCNS(=O)(=O)CCCCCCCCCCCCCCCC`, the pIC50 [1] was 4.93, the pIC50 [2] was 5.20 and the ED50 [3] was 133 µM.

Molecule `CCCCCCCCCCCCS(=O)(=O)NCCNCCCNCCN` has a pIC50 [1] of 6.16 and an ED50 [3] of 4.77 µM.

In the case of `CCCCCCCCCCCCS(=O)(=O)NCCCN(CCCNCCCCNCCCN)CCCNS(=O)(=O)CCCCCCCCCCCC`, the pIC50 [1] was 4.88, the pIC50 [2] was 5.64 and the ED50 [3] was 3.98 µM.

With `CCCCCCCCS(=O)(=O)NCCCNCCCNCCCN` the pIC50 [1] was 5.25 and the ED50 [3] was 6.7 µM.

For `CCCCCCCCCCCCCCCCS(=O)(=O)NCCCNCCCCNCCCN`, the pIC50 [1] was 6.55, the pIC50 [2] was 6.35 and the pIC50 [4] was 4.66. For the same molecule, the pIC50 [5] was 5.09, the pIC50 [6] was 4.82 and the Activity [7] was “Dose-dependent effect”. The ED50 [3] was 3.87 µM.

For `CCCCCCCCCCS(=O)(=O)NCCCNCCCNCCCCNCCCNCCCNS(=O)(=O)CCCCCCCCCC`, the pIC50 [1] was 5.38, the pIC50 [2] was 6.16 and the ED50 [3] was 13.5 µM.

With `CCCCCCCCCCCCCCCCS(=O)(=O)NCCCOCCCCOCCCN` the pIC50 [1] was 4.65, the pIC50 [2] was 4.51 and the ED50 [3] was > 5000 µM.

For `CCCCCCCCS(=O)(=O)NCCCNCCCNCCCCNCCCN`, the pIC50 [1] was 6.09, the pIC50 [2] was 5.19 and the ED50 [3] was 2.84 µM.

`CCCCCCCC(=O)NCCCN(CCCNCCCCNCCCN)CCCNC(=O)CCCCCCC` showed a pIC50 [1] of 5.01, a pIC50 [2] of 5.04 and an ED50 [3] of 1 µM.

Work on `CCCCCCCCCCCCCCCCS(=O)(=O)NCCCN(CCCN)CCCN` yielded a pIC50 [1] of 5.04 and an ED50 [3] of 12.3 µM.

`CCCCCCCCCCCCS(=O)(=O)NCCCNCCCNCCCCNCCCNCCCNS(=O)(=O)CCCCCCCCCCCC` showed a pIC50 [1] of 4.99, a pIC50 [2] of 5.30 and an ED50 [3] of 55.2 µM.

Work on `CCCCCCCCCCS(=O)(=O)NCCCNCCCNCCCCNCCCN` yielded a pIC50 [1] of 6.56, a pIC50 [2] of 5.96 and a pIC50 [4] of 4.48. For the same molecule, the pIC50 [5] was 4.53, the pIC50 [6] was 4.65 and the ED50 [3] was 2.89 µM.

With `CCCCCCCCCCCCCCCCS(=O)(=O)NCCCN(CCCNCCCNCCCCNCCCN)CCCNS(=O)(=O)CCCCCCCCCCCCCCCC` the pIC50 [1] was 5.57, the pIC50 [2] was 5.28 and the ED50 [3] was 9.31 µM.

`CCCCCCCCCCCCCCCCS(=O)(=O)NCCCNCCCNCCCCNCCCN` gave a pIC50 [1] of 6.70, a pIC50 [2] of 6.92 and a pIC50 [4] of 4.85. For the same molecule, the pIC50 [5] was 5.23, the pIC50 [6] was 4.82 and the Activity [7] was “Dose-dependent effect”. It also gave an ED50 [3] of 4.71 µM and a pIC50 [3] of 5.38.

In the case of `CCCCCCCCCCCCCCCCCCS(=O)(=O)NCCCNCCCCNCCCN`, the pIC50 [1] was 6.44, the pIC50 [2] was 6.32 and the pIC50 [4] was 4.74. For the same molecule, the pIC50 [5] was 5.06, the pIC50 [6] was 4.81 and the ED50 [3] was 6.01 µM.

`CCCCCCCCCCS(=O)(=O)NCCCNCCCCNCCCN` showed a pIC50 [1] of 6.30, a pIC50 [2] of 5.35 and an ED50 [3] of 3.7 µM.

With `CCCCCCCCS(=O)(=O)NCCCNCCCCNCCCN` the pIC50 [1] was 4.48, the pIC50 [2] was 5.84 and the ED50 [3] was 6.64 µM.

For `CCCCCCCCS(=O)(=O)NCCCN(CCCNCCCCNCCCN)CCCNS(=O)(=O)CCCCCCCC`, the pIC50 [1] was 6.17, the pIC50 [2] was 5.74 and the ED50 [3] was 2.17 µM.

For `CCCCCCCCCCCCCCCCS(=O)(=O)N(CCCN)CCCCNCCCN`, the pIC50 [1] was 5.57, the pIC50 [2] was 4.86 and the ED50 [3] was 45.6 µM.

With `CCCCCCCCS(=O)(=O)NCCCN(CCCNCCCNCCCCNCCCN)CCCNS(=O)(=O)CCCCCCCC` the pIC50 [1] was 6.52, the pIC50 [2] was 6.49 and the pIC50 [4] was 4.96. The pIC50 [5] was 5.11, the pIC50 [6] was 4.90 and the Activity [8] was “Toxic”. It also gave an ED50 [3] of 2.62 µM.

For `CCCCCCCCCCS(=O)(=O)NCCCN(CCCNCCCNCCCCNCCCN)CCCNS(=O)(=O)CCCCCCCCCC`, the pIC50 [1] was 5.66, the pIC50 [2] was 6.37 and the ED50 [3] was 1.16 µM.

In the case of `CCCCCCCCS(=O)(=O)NCCNCCCNCCN`, the pIC50 [1] was 4.86 and the ED50 [3] was 10.6 µM.

`CCCCCCCCCCCCCCCCS(=O)(=O)NCCCN(CCCNCCCCNCCCN)CCCNS(=O)(=O)CCCCCCCCCCCCCCCC` gave a pIC50 [1] of 5.31, a pIC50 [2] of 4.82 and an ED50 [3] of 26.4 µM.

In the case of `CCCCCCCCCCCCS(=O)(=O)NCCCN(CCCNCCCNCCCCNCCCN)CCCNS(=O)(=O)CCCCCCCCCCCC`, the pIC50 [1] was 4.79, the pIC50 [2] was 6.29 and the ED50 [3] was 6.82 µM.

For `CCCCCCCCS(=O)(=O)NCCCNCCCNCCCCNCCCNCCCNS(=O)(=O)CCCCCCCC`, the pIC50 [1] was 6.22, the pIC50 [2] was 6.24 and the ED50 [3] was 2.6 µM.

With `CCCCCCCCS(=O)(=O)NCCCNC/C=C/CNCCCN` the pIC50 [1] was 4.90 and the ED50 [3] was 12.4 µM.

With `CCCCCCCCCCCCS(=O)(=O)NCCCNCCCNCCCCNCCCN` the pIC50 [1] was 6.72, the pIC50 [2] was 6.41 and the pIC50 [4] was 4.52. The pIC50 [5] was 4.92, the pIC50 [6] was 4.82 and the ED50 [3] was 2.92 µM.

In the case of `CCCCCCCCCCCCCCCCS(=O)(=O)NCCN(CCN)CCN`, the pIC50 [1] was 6.42 and the ED50 [3] was 3.54 µM.

With `CCCCCCCC(=O)NCCCN(CCCNCCCNCCCCNCCCN)CCCNC(=O)CCCCCCC` the pIC50 [1] was 5.50, the pIC50 [2] was 5.61 and the ED50 [3] was 1.32 µM.

Work on `CCCCCCCCCCS(=O)(=O)NCCCN(CCCNCCCCNCCCN)CCCNS(=O)(=O)CCCCCCCCCC` yielded a pIC50 [1] of 5.29, a pIC50 [2] of 5.96 and an ED50 [3] of 2.4 µM.

In the case of `CCCCCCCCCCCCS(=O)(=O)NCCCNCCCNCCCN`, the pIC50 [1] was 6.44 and the ED50 [3] was 4.27 µM.

With `CCCCCCCCCCCCCCCCCCS(=O)(=O)NCCCNCCCNCCCCNCCCN` the pIC50 [1] was 5.97, the pIC50 [2] was 6.64 and the ED50 [3] was 4.45 µM.

In the case of `CCCCCCCCCCCCCCCCCCS(=O)(=O)NCCCN(CCCNCCCCNCCCN)CCCNS(=O)(=O)CCCCCCCCCCCCCCCCCC`, the pIC50 [1] was 4.19 and the ED50 [3] was 28.3 µM.

`CCCCCCCCCCCCCCCCCCS(=O)(=O)NCCCNCCCNCCCCNCCCNCCCNS(=O)(=O)CCCCCCCCCCCCCCCCCC` showed a pIC50 [1] of 5.19, a pIC50 [2] of 5.37 and an ED50 [3] of 5000 µM.

Work on `CCCCCCCCCCCCS(=O)(=O)NCCCNCCCCNCCCN` yielded a pIC50 [1] of 6.39, a pIC50 [2] of 5.87 and an ED50 [3] of 2.69 µM.

In the case of `CCCCCCCCCCCCS(=O)(=O)NCCCNC/C=C/CNCCCN`, the pIC50 [1] was 6.28 and the ED50 [3] was 3.83 µM.
